Compound activity: PubChem BioAssay, Sanford-Burnham Center for Chemical Genomics
An excerpt weighted towards active compounds, which were near 1.7% of everything screened.
STEP inh – STEP phosphatase inhibitors, primary screen, biochemical, fluorescence intensity, uHTS | Tyrosine-protein phosphatase non-receptor type 5 (Homo sapiens), P54829 | recombinant STEP, OMFP fluorogenic substrate | inhibition, % at 20 µM | 0.25% of 360,000 active | AID 588621, 2011;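 active = inhibition at 20 µM, scaled per plate between control wells, above about 37%, limit read from the data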
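System: STEP (striatal-enriched tyrosine phosphatase) enzyme, cell-free; medium: Bis-Tris pH 6.0 buffer with DTT, detergent; dosing: 20 µM, 1% DMSO; times: reaction 20 min, ambient temperature; detection: fluorescence, 480/540 nm; read-out basis: normalized % inhibition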
LMPTP inh – LMPTP phosphatase inhibitors, primary screen, biochemical, fluorescence intensity, uHTS | 0.22% of 360,000 active | recombinant LMPTP-A, OMFP fluorogenic substrate | inhibition, % at 20 µM;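 active = compounds that cut the enzyme signal by at least half of the control window in the single-dose screen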
Target sequence (P24666 whole entry, looked up): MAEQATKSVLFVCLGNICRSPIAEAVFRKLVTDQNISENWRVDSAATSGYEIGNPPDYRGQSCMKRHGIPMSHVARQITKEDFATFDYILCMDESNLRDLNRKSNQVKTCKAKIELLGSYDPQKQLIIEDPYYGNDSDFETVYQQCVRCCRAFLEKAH
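Test system: LMPTP-A phosphatase enzyme; input: 0.625 nM LMPTP-A final; reagent: OMFP substrate, 400 µM final; compound dosing: 20 µM single dose, 3% DMSO; incubation: 50 min dark incubation at room temperature; measured by: endpoint fluorescence intensity from OMFP dephosphorylation; measure: % inhibition relative to no-enzyme and uninhibited control wells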
DNMT1 inh – human DNMT1 methyltransferase inhibitors, primary screen, biochemical, molecular beacon, fluorescence, HinP1I cleavage, uHTS; DNA (cytosine-5)-methyltransferase 1 (Homo sapiens), P26358; inhibition (reported as % activation of signal), % at 10 µM; 0.83% of 360,000 active; AID 588458, 2011; in the data active = inhibition above about 50%
SUMO1-SIM PPI – modulators of SUMO1 protein-protein interactions, primary screen, biochemical, uHTS; Small ubiquitin-related modifier 1 (Homo sapiens), P63165; SUMO1 binding to a labelled peptide, TR-FRET, 1 h; inhibition, % at 20 µM; 0.33% of 360,000 active; in the data active = inhibition above about 37%
Target sequence (P63165 whole entry, looked up): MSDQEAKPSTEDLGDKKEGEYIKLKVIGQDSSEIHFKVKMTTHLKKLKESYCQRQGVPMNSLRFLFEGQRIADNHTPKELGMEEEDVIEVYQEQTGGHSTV
Scp-1 inhibitor – Scp-1 phosphatase inhibitors, primary screen, biochemical, colorimetric, uHTS. Carboxy-terminal domain RNA polymerase II polypeptide A small phosphatase 1 (Homo …. Recombinant Scp1, phosphopeptide, malachite green phosphate absorbance. inhibition, % at 20 µM. 0.88% of 340,000 active;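 active = inhibition above about 50% at 20 µM, limit read from the data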
Target sequence (Q9GZU7 76-261 limits assumed): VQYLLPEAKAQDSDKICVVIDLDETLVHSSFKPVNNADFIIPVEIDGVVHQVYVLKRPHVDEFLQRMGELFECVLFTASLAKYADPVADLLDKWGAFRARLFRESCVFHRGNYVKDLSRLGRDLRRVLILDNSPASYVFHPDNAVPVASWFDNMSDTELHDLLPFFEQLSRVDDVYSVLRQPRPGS
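Times: enzyme reaction 45 min at room temperature, colour 5 min, stabilisation 30 min. Material: SCP-1 catalytic fragment, aa 76-261. Medium: Acidic Tris acetate buffer with magnesium and detergent. Signal: colorimetric free-phosphate detection, absorbance 630 nm. Read-out basis: % inhibition of SCP-1 phosphate liberation. Reagent: Phosphorylated 17-residue peptide substrate.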
Scp-1 conf – Scp-1 phosphatase inhibitors, retest, confirmation, biochemical, colorimetric, single concentration; shares compounds with Scp-1 inhibitor; recombinant SCP-1 catalytic domain, phosphate release, malachite green absorbance; inhibition, % at 20 µM; 61% of 2,500 active
MG interference – colorimetric readout interference by compounds, confirmation, artefact control for Scp-1 inhibitor project, biochemical, single concentration | shares compounds with Scp-1 inhibitor | Colorimetric interference counterscreen, malachite green absorbance 630 nm | apparent inhibition (interference), % at 20 µM | 2,500 tested, under 10 active | AID 540313, 2011;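 note: compounds added after enzyme reaction finished so only phosphate colour detection is probed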
Scp1 DSF – Scp-1 binding by thermal shift, confirmation, orthogonal assay for Scp-1 inhibitor project, biophysical, differential scanning fluorimetry; shares compounds with Scp-1 inhibitor; Recombinant SCP1, Sypro Orange thermal shift Tm; thermal shift relative to vanadate control, % at 40 µM; 25% of 1,500 active;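 active = substances whose mean melting-temperature shift, as a percentage of the reference inhibitor's shift, reaches about 5.3%, limit read from the data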
Of the large screens only hits and unclear results are named; the others gave an inactive call (follow-up assays come after a bar, where shown).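 Rule for the calls, unless noted: active = inhibition of at least 30% at 20 µM; inactive = the rest.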

CC(C)N(C)CCOC(=O)c1ccccc1Cl	none
CCNc1nc(NCC)n2c(SCC(=O)Nc3ccc(F)cc3)nnc2n1	DNMT1 inh 55, Scp-1 inhibitor 54 | Scp-1 conf 55 | MG interference inactive | Scp1 DSF inactive
Cc1ccc2nc3c(cc(C(=O)NCc4ccco4)c(=N)n3Cc3ccco3)c(=O)n2c1	Scp-1 inhibitor 68.6 | Scp-1 conf inactive | MG interference inactive
COC(=O)/C(=C\Nc1ccc(OC)cc1)NC(=O)c1ccc(Cl)cc1Cl	none
O=C(O)c1ccccc1C(=O)Nc1n[nH]c(=S)s1	Scp-1 inhibitor 99 | Scp-1 conf 42 | MG interference inactive | Scp1 DSF inactive
O=C(NCCN1CCNC1=O)C1CCC(=O)N(Cc2ccccc2F)C1 (stereo unspecified)	none | Scp-1 conf inactive | MG interference inactive
CCCN(C(=O)CSc1nc(C2CC2)n(-c2ccccc2)n1)C1CCS(=O)(=O)C1 (stereo unspecified)	none
CCNc1nc(NCC)n2c(SCC(=O)Nc3ccc(OC(F)F)cc3)nnc2n1	Scp-1 inhibitor 68 | Scp-1 conf 39 | MG interference inactive | Scp1 DSF inactive
Cc1ccc(S(=O)(=O)NN2C(=O)/C(=C/c3ccc(C(=O)O)cc3)SC2=S)cc1	Scp-1 inhibitor 63.7 | Scp-1 conf inactive | MG interference inactive
Cc1nnc(NS(=O)(=O)c2ccc(N=Nc3ccc(N)nc3N)cc2)s1	Scp-1 inhibitor 67.4 | Scp-1 conf 34.5 | MG interference inactive | Scp1 DSF 9.1
Cc1cccc(-c2ocnc2C(=O)Nc2ncc(C)s2)c1	none (no result: Scp-1 inhibitor)
Cn1c(NC(=O)CCC2CCCCC2)cc(=O)n(C)c1=O	none | Scp-1 conf inactive | MG interference inactive
COc1ccc(C(=O)N/C(=C\c2cn(S(=O)(=O)N(C)C)c3ccccc23)C(=O)NCCCN2CCOCC2)cc1	none
OC(c1ccc(Cl)cc1)c1ncc(-c2cccc(F)c2)[nH]1 (stereo unspecified)	none (no result: Scp-1 inhibitor)
Cn1c(NC(=O)Cc2cccc3ccccc23)cc(=O)n(C)c1=O	none | Scp-1 conf inactive | MG interference inactive
COc1ccc(N2CCN(C(=O)Cc3ccc(S(=O)(=O)N4CCOCC4)s3)CC2)cc1	Scp-1 inhibitor 80.9 | Scp-1 conf 69.4 | MG interference inactive | Scp1 DSF inactive
O=C1CC(C(=O)N2CCN(c3ccccc3)CC2)CN1Cc1ccccc1 (stereo unspecified)	none
COCCN1C(=O)CCC1(C)C(=O)Nc1ccc2ccccc2c1 (stereo unspecified)	none (no result: Scp-1 inhibitor)
Cc1ccc(SCC(=O)Nc2ccc(-c3nnc(-c4ccco4)o3)cc2)cc1	Scp-1 inhibitor 70 | Scp-1 conf 77 | MG interference inactive | Scp1 DSF inactive
CC1(C)CC[C@]2(C(=O)O)CC[C@]3(C)C(=CCC4[C@@]5(C)CC[C@H](O)C(C)(C)C5CC[C@]43C)C2C1 (stereo partly specified)	DNMT1 inh 78, Scp-1 inhibitor 56 (no result: STEP inh) | Scp-1 conf inactive | MG interference inactive
CC(=O)N(CCC(Cc1ccccc1)c1ccco1)Cc1ccco1 (stereo unspecified)	none
Cc1ccccc1NC(=O)C1c2cccc[n+]2CC(=O)N1c1c(C)cccc1C (stereo unspecified)	Scp-1 inhibitor 89 | Scp-1 conf 91 | MG interference inactive | Scp1 DSF inactive
C=CCn1c(C)c(/C=C/c2cc[n+](C)cc2)c2ccccc21	none
O=C(COC(=O)c1ccc(NS(=O)(=O)c2cccs2)cc1)Nc1nc2c(F)c(F)c(F)cc2s1	Scp-1 inhibitor 50.9 | Scp-1 conf 65.4 | MG interference inactive | Scp1 DSF 26.3
Cc1nc(NC(=O)CC(C)C)sc1-c1csc(Nc2ccc(Cl)cc2Cl)n1	none
CC(C)c1ccc(NC(=O)CCc2ccccc2)cc1	none
COCc1c(C(=O)N2CCN(Cc3c(F)cccc3Cl)CC2)oc2ccccc12	Scp-1 inhibitor 52.7 | Scp-1 conf inactive | MG interference inactive
CCCCN1C[C@H](CSC)[C@@H](CC(=O)Nc2ccc(Br)cc2)C1=O	none (no result: Scp-1 inhibitor)
Cc1cccc(-n2cnc(C(=O)NNC(=S)Nc3ccc(Cl)cc3)c2)n1	none
CC(=O)Nc1cccc(NC(=O)CSc2ccc(-c3ccco3)nn2)c1	Scp-1 inhibitor 70 | Scp-1 conf inactive | MG interference inactive
COc1cc(OC)cc(C(=O)/C=C2\Sc3ccccc3N2C)c1	none
CCN1CCN(c2ccc(NC(=O)c3ccccc3F)cc2Cl)CC1	none
COc1ccc(-n2nc(C(=O)NCC(=O)NC(C)C)c3ccccc3c2=O)cc1Cl	none
Cc1nn(-c2ccccc2)c(C)c1/C=N/NC(=O)c1cc(-c2ccc(Cl)s2)[nH]n1	none
O=C(NNC1OC(CO)C(O)C(O)C1O)c1cccc(Br)c1 (stereo unspecified)	none | Scp-1 conf inactive | MG interference inactive
Cc1ccnc(NC(c2ccccc2)c2ccc3cccnc3c2O)c1 (stereo unspecified)	none
CS(=O)(=O)C1=NSC2=NC(=O)/C(=C\c3cccn3-c3ccc(Cl)cc3)C(=N)N21	STEP inh 95, Scp-1 inhibitor 83 | Scp-1 conf 79 | MG interference inactive | Scp1 DSF inactive
CCOC(=O)C(=O)Cc1cccnn1	DNMT1 inh 66, SUMO1-SIM PPI 43, Scp-1 inhibitor 75 | Scp-1 conf 44 | MG interference inactive | Scp1 DSF 12
COc1ccc(NC(=O)Nc2ccc(N(C)C)cc2)cc1	Scp-1 inhibitor 56.6 | Scp-1 conf inactive | MG interference inactive
Cc1ccc(SSc2cc(C)ccc2N)c(N)c1	none
COc1ccccc1-n1cnc2c(c1=O)c1nc3ccccc3nc1n2-c1ccc(C)cc1	Scp-1 inhibitor 87.5 | Scp-1 conf 34.0 | MG interference inactive | Scp1 DSF inactive
